Measurements reported in ChEMBL document CHEMBL4219242, “Furoxans (Oxadiazole-4 N-oxides) with Attenuated Reactivity are Neuroprotective, Cross the Blood Brain Barrier, and Improve Passive Avoidance Memory” (J Med Chem, 2018).
pEC50: −log10 of the molar value. Active and inactive are the calls of the source.

Assays:
PC-12 [1] = assay: Neuroprotective activity against oxygen glucose deprivation-induced cell death in rat PC12 cells assessed as change in cell viability at 1 uM after 24 hrs by MTT assay relative to control; assay type: functional
Summary of the method: (§1)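 Undifferentiated PC12 cells (passage 12−14), 1 × 10^6 plated overnight in DMEM/F12 with 5% FBS and 5% horse serum. OGD: glucose-free HBSS under argon in an anaerobic chamber, 1.5 h at 37 °C. Reoxygenated in fresh growth medium with compound or DMSO vehicle for 24 h at 37 °C. Viability by MTT (0.5 mg/mL, 4 h), DMSO-solubilised, A540. % change vs vehicle control; mean ± SEM, n=3, triplicate experiments.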

PC-12 [2] = assay: Neuroprotective activity against oxygen glucose deprivation-induced cell death in rat PC12 cells assessed as change in cell viability at 25 uM after 24 hrs by MTT assay relative to control; assay type: functional; summary of the method: as §1
PC-12 [3] = assay: Neuroprotective activity against oxygen glucose deprivation-induced cell death in rat PC12 cells assessed as change in cell viability at 10 uM after 24 hrs by MTT assay relative to control; assay type: functional; summary of the method: as §1
[4] = Thiol reactivity of the compound in pH 7.4 PBS buffer at 250 uM after 2 to 12 hrs by HPLC-PDA analysis; assay type: physicochemical; conditions: pH 7.4, 250 µM
Summary of the method: (§2)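 Compound (250 μM) or N-ethylmaleimide control (250 μM) incubated with or without N-acetylcysteine (5 mM) in 50 mM PBS, pH 7.4, at 37 °C. Aliquots taken at 2 and 12 h were analysed by HPLC-PDA. Peak AUC at each analyte's λmax gave the remaining starting material.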

[5] = Drug uptake in cytosol of rat PC12 cells at 25 after 24 hrs under oxygen glucose deprivation condition by LC-MS/MS analysis; assay type: ADME, subcellular, PC-12
Summary of the method: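 After OGD (as in the neuroprotection assay), 1×10^6 PC12 cells were exposed to analyte at 25 μM for 24 h; a non-OGD plate served as control. Medium and cytosolic fractions (HEPES/NP-40 lysis buffer, 15 min at 0 °C, centrifuged) were diluted in 2% formic acid, spiked with the deuterated/nondeuterated partner as internal standard, and analysed by UPLC-MS/MS (MRM). AUCs were normalised to the internal standard.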

[6] = Ratio of drug uptake in C57BL/6 mouse brain to plasma at 20 mg/kg, ip measured after 1 to 12 hrs by LC-MS/MS analysis; assay type: ADME, organism-based; conditions: read-out: BPR
Summary of the method: (§3)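 Brain:plasma ratio taken from forebrain and plasma levels in C57BL/6 mice dosed at 20 mg/kg (ip in saline/1% DMSO or po in sesame oil), sampled at 1, 2 or 12 h. Samples extracted by SPE with the d4 internal standard and measured by LC-MS/MS MRM. Mean ± SEM; routes compared by unpaired t test.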

Mus musculus [7] = assay: Effect on CREB phosphorylation in hippocampal tissue of scopolamine-induced C57BL/6 mouse memory deficit model at 20 mg/kg, ip treated for 2 hrs prior to test followed by scopolamine challenge 30 mins prior to test by Western blot analysis; assay type: organism-based; conditions: in vivo
Summary of the method: (§4)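 C57BL/6 mice (N = 8 per cohort, blinded) received the HCl salt at 20 mg/kg ip (saline/1% DMSO) or vehicle 2 h before sacrifice, and scopolamine at 1 mg/kg ip or saline 30 min before sacrifice. Hippocampal lysates were run on 10−20% Tris-glycine gels and transferred to PVDF. Blots were probed with pCREB Ser133, CREB, p-ERK1/2 Thr202/Tyr204 and ERK1/2 antibodies, normalised to GAPDH and expressed as phospho:total.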

[8] = Half life in C57BL/6 mouse plasma at 20 mg/kg, ip or po measured after 1 to 12 hrs by LC-MS/MS analysis; assay type: ADME, organism-based
Summary of the method: (§5)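 Male C57BL/6 mice (n = 4 per group) given the HCl salt at 20 mg/kg, either by oral gavage in sesame oil or ip in 0.9% NaCl with 1% DMSO. Sacrificed at 1, 2 or 12 h. Plasma (cardiac puncture, K2EDTA) and forebrain homogenate underwent solid-phase extraction with the d4 internal standard, then LC-MS/MS MRM quantitation against a spiked-brain calibration curve. Concentrations normalised to tissue weight; duplicate LC runs.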

PC-12 [9] = assay: Cytotoxicity against rat PC12 cells assessed as reduction in cell viability at 50 uM after 24 hrs by MTT assay; assay type: cell-based; conditions: pc-12, 24 h
PC-12 [10] = assay: Neuroprotective activity against oxygen glucose deprivation-induced cell death in rat PC12 cells assessed as change in cell viability at 10 to 50 uM after 24 hrs cotreated with sGC inhibitor ODQ by MTT assay; assay type: functional, cell-based
Summary of the method: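 OGD-exposed PC12 cells (90 min glucose-free HBSS under argon, 37 °C) treated for 24 h with compound with or without the sGC inhibitor ODQ (10 μM). MTT viability read-out (0.5 mg/mL, 4 h, A540). Mean ± SEM (n = 3) of duplicate experiments; one-way ANOVA with Dunnett's test against vehicle.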

PC-12 [11] = assay: Neuroprotective activity against oxygen glucose deprivation-induced cell death in rat PC12 cells assessed as reduction in cell viability at 50 uM after 24 hrs by MTT assay; assay type: functional, cell-based
PC-12 [12] = assay: Neuroprotective activity against oxygen glucose deprivation-induced cell death in rat PC12 cells assessed as change in cell viability after 24 hrs by resorufin-dye based assay; assay type: functional; conditions: PC-12, 24 h
Summary of the method: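 PC12 cells (undifferentiated, passage 12−14) given OGD for 90 min (glucose-free HBSS, argon, 37 °C), then normoxic growth medium with compound at 0.1, 1, 5, 10, 25 or 50 μM for 24 h. PrestoBlue (10%, 30 min) fluorescence at 560/590 nm. Viability as percent change against vehicle-control mean; control plates without OGD were included.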

[13] = Half life in C57BL/6 mouse brain at 20 mg/kg, ip or po measured after 1 to 12 hrs by LC-MS/MS analysis; assay type: ADME, organism-based; summary of the method: as §5
Mus musculus [14] = assay: Effect on Erk phosphorylation in hippocampal tissue of scopolamine-induced C57BL/6 mouse memory deficit model at 20 mg/kg, ip treated for 2 hrs prior to test followed by scopolamine challenge 30 mins prior to test by Western blot analysis; assay type: organism-based; conditions: in vivo; summary of the method: as §4
[15] = Drug uptake in C57BL/6 mouse brain at 20 mg/kg, ip or po measured after 1 to 12 hrs by LC-MS/MS analysis; assay type: ADME, organism-based; conditions: in vivo; summary of the method: as §5
[16] = Ratio of drug uptake in C57BL/6 mouse brain to plasma at 20 mg/kg, po measured after 1 to 12 hrs by LC-MS/MS analysis; assay type: ADME, organism-based; conditions: read-out: BPR; summary of the method: as §3
[17] = Drug uptake in C57BL/6 mouse plasma at 20 mg/kg, ip or po measured after 1 to 12 hrs by LC-MS/MS analysis; assay type: ADME, organism-based; conditions: in vivo; summary of the method: as §5
Mus musculus [18] = assay: Reversal of scopolamine-induced memory impairment in C57BL/6 mouse assessed as latency time to enter dark compartment at 20 mg/kg, ip administered 60 to 120 mins prior to training followed by scopolamine challenge 30 mins prior to training measured after 24 hrs (reference value: 63.5 +/- 30 sec); assay type: functional
Summary of the method: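 Male C57BL/6 mice, habituated to confirm photophobia, were given the HCl salt (0.1–20 mg/kg ip in 0.9% NaCl/1% DMSO) 60 or 120 min before training, and scopolamine 1 mg/kg ip 30 min before training. Double-trial step-through training used a 0.5 mA, 3 s shock. Latency to enter the dark side was measured 24 h later (cut-off 300 s). n = 8–9; ANOVA with Dunnett's test.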

[19] = Stability of the compound in pH 7.4 PBS buffer at 250 uM after 2 to 12 hrs in presence of excess free thiols by HPLC-PDA analysis; assay type: physicochemical; conditions: pH 7.4, 250 µM; summary of the method: as §2
Mus musculus [20] = assay: Effect on CREB phosphorylation in C57BL/6 mouse forebrain at 20 mg/kg, ip or po measured after 1 to 12 hrs by ELISA; assay type: organism-based; conditions: in vivo

Row | Structure (SMILES) | Activity (PC-12 [1]) [%] | Activity (PC-12 [2]) [%] | Activity (PC-12 [3]) [%] | also measured
1 | CC1CCN(Cc2no[n+]([O-])c2-c2ccc(OC(F)F)cc2)CC1 | 67 | 53 | 61 | –
2 | CCN1C(=O)C=CC1=O [N-ETHYLMALEIMIDE] | – | – | – | Drug metabolism [4]: Metabolite_Detected
3 | CC1CCN(Cc2no[n+]([O-])c2-c2ccccc2)CC1 | -21 | -11 | 6 | –
4 | CC1CCN(Cc2no[n+]([O-])c2-c2ccc(C(F)(F)F)cc2)CC1 | 2 | -22 | -16 | –
5 | CC1CCN(Cc2no[n+]([O-])c2-c2ccc(Cl)cc2)CC1 | -10 | 4 | 19 | –
6 | CC1CCN(Cc2c(-c3ccc(Cl)cc3)no[n+]2[O-])CC1 | 35 | 25 | 7 | –
7 | CC1CCN(Cc2c(-c3ccc(F)cc3)no[n+]2[O-])CC1 | 11 | 5 | 11 | –
8 | CC1CCN(Cc2no[n+]([O-])c2-c2ccc(Br)cc2)CC1 | 25 | 96 | 77 | –
9 | Cc1ccc(-c2no[n+]([O-])c2CN2CCC(C)CC2)cc1 | 7 | 10 | 12 | –
10 | CC1CCN(Cc2c(-c3ccccc3)no[n+]2[O-])CC1 | 9 | 16 | 19 | –
11 | Cc1ccc(-c2c(CN3CCC(C)CC3)no[n+]2[O-])cc1 | 22 | 8 | 13 | –
12 | COc1ccc(-c2no[n+]([O-])c2CN2CCC(C)CC2)cc1 | 14 | -1 | 10 | –
13 | CC1CCN(Cc2c(-c3ccc(OC(F)F)cc3)no[n+]2[O-])CC1 | 54 | 108 | 86 | –
14 | CC1CCN(Cc2c(-c3ccc(Br)cc3)no[n+]2[O-])CC1 | -7 | 19 | -2 | –
15 | COc1ccc(-c2c(CN3CCC(C)CC3)no[n+]2[O-])cc1 | 11 | 5 | 12 | –
16 | [2H]C1([2H])CC(C)CC([2H])([2H])N1Cc1no[n+]([O-])c1-c1ccc(F)cc1 | 8 | 7 | 20 | Drug uptake [5]: Active
17 | [2H]C1([2H])CC(C)CC([2H])([2H])N1Cc1c(-c2ccc(F)cc2)no[n+]1[O-] | 11 | -1 | 6 | –
18 | CC1CCN(Cc2c(-c3ccc(C(F)(F)F)cc3)no[n+]2[O-])CC1 | -9 | 0 | 10 | –
19 | CC1CCN(Cc2no[n+]([O-])c2-c2ccc(F)cc2)CC1 | -3 | 41 | 46 | Kp [6]: 0.68; Activity (Mus musculus [7]): Non-Toxic; half-life [8]: 1.83 h; Activity (PC-12 [9]): Non-Toxic; Activity (PC-12 [10]): inactive; Activity (PC-12 [11]): inactive; pEC50 (PC-12 [12]): 5.72; half-life [13]: 0.833 h; Activity (Mus musculus [14]): Non-Toxic; Drug uptake [15]: Active; Kp [16]: 1.49; Drug uptake [5]: Active; Drug uptake [17]: Active; Time (Mus musculus [18]): 237 s; Stability [19]: Stable; Activity (Mus musculus [20]): Non-Toxic
